Assay outcomes deposited in PubChem by several laboratories.
Most compounds without a hit are left out; they make up all but 2.3% or so of the library.
LGR2 inh – Drosophila LGR2 receptor signaling inhibition | HEK293 LGR2, CRE-luciferase, bursicon-stimulated, 4 h | 0.35% of 380,000 active | inhibition, % at 9.99 µM;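 active means drop in luminescence signal, shown as inhibition above about 50% in the replicate tests, limit read from the data, passing the limit was not always enough; inconclusive means probably only some replicates passing the limit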;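 further: agonist challenge used bursicon conditioned medium at about half maximal strength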
XiGFP reactiv – reactivates the inactive X chromosome in mouse fibroblasts. activation, % at 7.58 µM. 0.055% of 360,000 active. XiGFP mouse fibroblasts, % GFP-positive cells imaging, 3 d; cells co-treated with 5-aza-dC sensitizer; scaled so ellipticine positive control = 100%;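 active means mean normalized replicate activation at least 10% and every replicate at or above 10%; inconclusive means only one of the two criteria met; inactive means mean below 10% and not all replicates reach 10%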
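Assay system: SV40-immortalized XiGFP fibroblast cells, line 68-5-11; buffer or medium: DMEM plus 5-aza-dC sensitizer; compound: one concentration, pinned; timing: compounds 3 days, fix/stain 15 min at room temperature; benchmarks: positive control ellipticine, 6 µM final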
EWS-Fli block – inhibitors of EWS/Fli oncoprotein transcriptional activity | inhibition, % at 12.6 µM | A673 NR0B1-luciferase reporter, viability-normalised | AID 651661 | 0.67% of 350,000 active;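 active means mean inhibition of at least 50% after viability correction, with every replicate also passing that limit; inconclusive means mean reaches 50% but only one of two replicates passes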;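 further: firefly luciferase signal divided by Alamar Blue viability fluorescence both relative to DMSO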
FN deposition inh – fibronectin deposition inhibition; AH1F fibroblasts, Alexa488-fibronectin deposition fluorescence, overnight; inhibition, % at 12.6 µM; 0.086% of 350,000 active;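 active means mean inhibition across replicates of 30% or more, regardless of how many single replicates reach that level; inconclusive means mean under 30% yet at least half of replicates reach 30%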
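Schedule: 1 h cell adhesion before compound, then overnight fibronectin incubation; test system: AH1F fibroblast monolayer depositing Alexa488-labelled fibronectin into matrix; quantity: 10000 AH1F cells per well; probe or stimulus: fluorescent fibronectin at 24 nM final; signal: fluorescence, ex 485 nm, em 525 nm; evaluation: percent inhibition as loss of matrix-bound fibronectin fluorescence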
TWEAK-Fn14 inh – TWEAK-Fn14 signaling inhibition | 2% of 360,000 active | TWEAK-stimulated Fn14 reporter cells, luciferase luminescence, 8 h | inhibition, % at 10 µM | AID 1159606; in the data active means inhibition above about 50%
TROY NFkB inh – inhibitors of TROY-dependent NF-kB signaling; Q293 LMP1-TROYcd NF-kB luciferase reporter, 4 h; inhibition, % at 10 µM; 0.98% of 360,000 active;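 active means compounds whose plate-normalised and pattern-corrected inhibition of the luciferase reporter signal at the single screening dose is 50% or more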
Each line names hits and unclear results; the compound was inactive in the other large screens.

COc1ccc(C(C(=O)NC2CCCCC2)N(C(=O)CCl)c2ccc(C)cc2)cc1 (stereo unspecified)	TWEAK-Fn14 inh 57 (no result: LGR2 inh)
COc1ccc(C(=O)NC(=S)NNC(=O)COc2ccccc2)cc1	TWEAK-Fn14 inh 63
COc1ccc(NC(=O)c2nc3ccccc3s2)cc1	TWEAK-Fn14 inh 61
CCC(C(=O)Nc1ccc(S(=O)(=O)Nc2ncccn2)cc1)c1ccccc1 (stereo unspecified)	TWEAK-Fn14 inh 86
CN1CCN(c2ccc(S(=O)(=O)N3CCCCC3)cc2NC(=O)COc2cccc(Cl)c2)CC1	none
CN(C)c1ccc2c(c1)[C@H]1C[C@H](CC(=O)NCc3ccc(-c4ccccc4)cc3)O[C@@H](CO)[C@H]1O2	none (no result: TWEAK-Fn14 inh, TROY NFkB inh)
O=C(O)c1ccc(-c2sc(Nc3ccccc3)n[n+]2-c2ccc(F)cc2)cc1	none (no result: LGR2 inh, XiGFP reactiv, EWS-Fli block, FN deposition inh)
CNC[C@@H]1Oc2c(NC(=O)C3CCOCC3)cccc2C(=O)N([C@@H](C)CO)C[C@@H]1C	none (no result: TWEAK-Fn14 inh, TROY NFkB inh)
Cc1cccc2c3nc4ccccc4nc3n(C)c12	TWEAK-Fn14 inh 54
CN(C)CCCN(C(=O)c1ccc(S(=O)(=O)N2CCc3ccccc3C2)cc1)c1nc2ccc(F)cc2s1	EWS-Fli block 58
C[N+](C)(C)CCN(Cc1ccc(Cl)cc1)c1ccccn1	none (no result: LGR2 inh, XiGFP reactiv, EWS-Fli block)
CC=Cc1ccc2n(c1=O)C[C@@H]1[C@@H](CO)[C@H](C(=O)NCCN3CCCCC3)N(C(C)=O)[C@H]21 (mixture of isomers)	none (no result: FN deposition inh, TWEAK-Fn14 inh, TROY NFkB inh)
COc1cccc2cc(-c3nc4ccccc4[nH]3)c(=O)oc12	none
Cc1noc(C)c1NC(=O)N(C)C[C@@H]1Oc2ccc(NC(=O)C3CC3)cc2CC(=O)N([C@H](C)CO)C[C@H]1C	none (no result: FN deposition inh, TWEAK-Fn14 inh, TROY NFkB inh)
CCCNC(=O)N1CC2(CN(C(=O)c3ccncc3)C2)c2c([nH]c3cc(OC)ccc23)[C@H]1CO	none (no result: FN deposition inh, TWEAK-Fn14 inh, TROY NFkB inh)
O=C(CN1CCOCC1)N1CCCCN2[C@H](CO)[C@H](c3ccc(C#Cc4ccccc4F)cc3)[C@@H]2C1	none (no result: FN deposition inh, TWEAK-Fn14 inh, TROY NFkB inh)
Cc1ccc(S(=O)(=O)N2CCCCC2)cc1NC(=O)Cn1ncc(Cl)c(Cl)c1=O	LGR2 inh 54, EWS-Fli block 75, TWEAK-Fn14 inh 100, TROY NFkB inh 80
NC(=O)c1cccc(-c2cnc3c(Nc4cccc(OC(F)(F)C(F)F)c4)nccn23)c1	TWEAK-Fn14 inh 72
COc1ccc2oc(C(=O)N3CCc4ccccc43)c(C)c2c1	LGR2 inh 59, TWEAK-Fn14 inh 73, TROY NFkB inh 63 (no result: EWS-Fli block, FN deposition inh)
C[C@@H]1CN([C@@H](C)CO)C(=O)c2c(c3ccccc3n2C)-c2ccccc2CO[C@@H]1CN(C)C(=O)CCC(F)(F)F	none (no result: TWEAK-Fn14 inh, TROY NFkB inh)
C[C@@H]1CN([C@@H](C)CO)C(=O)c2cc(NS(=O)(=O)c3ccc(F)cc3)ccc2O[C@@H](C)CCCCO[C@H]1CN(C)Cc1ccc(C(F)(F)F)cc1	none (no result: TWEAK-Fn14 inh, TROY NFkB inh)
C[C@H](CO)N1C[C@H](C)[C@H](CN(C)Cc2ccccc2)Oc2ccc(NC(=O)Cn3cnnn3)cc2CC1=O	none (no result: FN deposition inh, TWEAK-Fn14 inh, TROY NFkB inh)
COc1cccc(CN2[C@H](CO)[C@H](c3ccccc3)C23CN(C(=O)C2CCOCC2)C3)c1	none (no result: FN deposition inh, TWEAK-Fn14 inh, TROY NFkB inh)
Cc1nonc1NC(=O)CSc1nc2c(C)cccc2cc1C#N	XiGFP reactiv 65 (no result: EWS-Fli block)
C/C=C/c1ccc2c(c1)O[C@H](CN(C)C(=O)c1cnccn1)[C@H](C)CN([C@H](C)CO)S2(=O)=O	none (no result: TWEAK-Fn14 inh, TROY NFkB inh)
Cc1ccc(CNC(=O)c2ccc([N+](=O)[O-])o2)cc1	none (no result: LGR2 inh, XiGFP reactiv, EWS-Fli block)
Cc1cccnc1NC(=O)c1cc2ccccc2oc1=O	TWEAK-Fn14 inh 80
O=C(C=Cc1ccccn1)c1ccccc1O	none
CC(=O)N1CCc2cc(S(=O)(=O)C(C)CC(=O)NCc3ccco3)ccc21 (stereo unspecified)	LGR2 inh 56
O=C1/C(=C/c2ccccc2)CN(C(=O)CCN2CCOCC2)C/C1=C\c1ccccc1	LGR2 inh 103, EWS-Fli block 65, TWEAK-Fn14 inh 100
O=C(NC[C@H]1CC[C@@H]2[C@@H](CN2Cc2ccc(Oc3ccccc3)cc2)O1)C1CCOCC1	none (no result: LGR2 inh, XiGFP reactiv, FN deposition inh, TWEAK-Fn14 inh, TROY NFkB inh)
Cc1ccc(N(C(=O)Cn2nnc(-c3ccc(C)o3)n2)C(C(=O)NC2CCCC2)c2ccncc2)cc1 (stereo unspecified)	TWEAK-Fn14 inh 56
CN1/C(=C\C(=O)COc2ccc3c(c2)OCO3)C(C)(C)c2ccccc21	TWEAK-Fn14 inh 64, TROY NFkB inh 69 (no result: LGR2 inh, XiGFP reactiv, EWS-Fli block, FN deposition inh)
O=C(c1cccc(F)c1)N1CCCCN2[C@@H](CO)[C@H](c3ccc(C#CC4(O)CCCC4)cc3)[C@@H]2C1	none (no result: TWEAK-Fn14 inh, TROY NFkB inh)
O=C(Nc1ccc([N+](=O)[O-])cc1Cl)c1cc(Cl)ccc1O	TWEAK-Fn14 inh 100, TROY NFkB inh 61
Cc1cccc(-n2c3nc(=O)[nH]c(=O)c-3cc3cc([N+](=O)[O-])ccc32)c1	none (no result: LGR2 inh)
C=CCCC(=O)Nc1nc(C)c(-c2csc(Nc3cc(OC)ccc3OC)n2)s1	EWS-Fli block 58
CCC1N=C(SC)NC(C)=C1C(=O)c1ccccc1 (stereo unspecified)	none
O=c1c2c(nc3cc(-c4ccc(Cl)cc4)[nH]n13)CCS2	TWEAK-Fn14 inh 73 (no result: EWS-Fli block)
O=C(Nc1cccc2c1CCCC2)c1cc([N+](=O)[O-])ccc1Cl	TWEAK-Fn14 inh 51 (no result: LGR2 inh, XiGFP reactiv, EWS-Fli block, FN deposition inh)
CCOc1cc(C(=O)Nc2cccnc2)cc(OCC)c1OCC	TROY NFkB inh 52
CCCNC(=O)Nc1ccc2c(c1)C(=O)N(C)C[C@@H](OC)[C@@H](C)CN(C(C)=O)[C@H](C)CO2	none (no result: TWEAK-Fn14 inh, TROY NFkB inh)
C[C@@H]1CN([C@H](C)CO)C(=O)c2cc(NS(=O)(=O)c3ccccc3)ccc2O[C@@H](C)CCCCO[C@@H]1CN(C)S(=O)(=O)c1ccccc1	none (no result: TWEAK-Fn14 inh, TROY NFkB inh)
S=C(Nc1ccc(Cl)cc1)c1nc2ccccc2s1	none (no result: LGR2 inh, XiGFP reactiv, EWS-Fli block, FN deposition inh)
CC(C)Cc1nc2sc3c(NCc4ccco4)ncnc3c2c2c1COC(C)(C)C2	TWEAK-Fn14 inh 52 (no result: LGR2 inh, XiGFP reactiv, EWS-Fli block)
O=C(CSc1ccccn1)Nc1ccc(NC(=O)CSc2ccccn2)cc1	none
O=C(Nc1cc2ccccc2oc1=O)c1ccccc1	LGR2 inh 89, EWS-Fli block 74, TWEAK-Fn14 inh 90, TROY NFkB inh 66
O=C(Nc1nc2ccccc2s1)c1cc(-c2ccco2)nc2ccccc12	none
CC(C)(C)c1ccc(C(=O)n2cnc3ccccc32)cc1	TWEAK-Fn14 inh 78, TROY NFkB inh 64
CCOc1ccc(N(C(=O)/C=C/C(=O)Nc2cc(C)on2)C(C(=O)NC2CCCC2)c2ccccc2C)cc1 (stereo unspecified)	none (no result: XiGFP reactiv, FN deposition inh)
COc1cccc(CN2CCN(C(=O)c3ccc(-c4ccccc4)cc3)CC2)c1OC	FN deposition inh 32
COC(=O)Cc1ccc2sc(-c3ccccc3)nc2c1	TWEAK-Fn14 inh 56 (no result: EWS-Fli block)
